System: RAW264.7
Experiment: Antiinflammatory activity in mouse RAW264.7 cells assessed as reduction in LPS-induced nitrite production by measuring nitrite levels at 30 uM pretreated for 1 hr followed by LPS-challenge measured after 20 to 24 hrs by Griess assay relative to control
Type: functional
Set-up: scale not given: the % may be the effect or the level left
Conditions: not given
Summary of the method: (§1)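 RAW 264.7 cells in DMEM with 10% FBS and penicillin/streptomycin, 37 °C, 5% CO2, seeded at 200×10^3 per well in 24-well plates. Media replaced at 24 h. Compound in DMSO (0.5% final) added 2 h later, then LPS 60 ng/ml 1 h after that. Media collected 20–24 h after LPS. 3–4 wells per concentration, expressed as % of DMSO vehicle control (mean ± SE).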

Q: With O=C1c2cccc([N+](=O)[O-])c2CN1C12CC3CC(CC1C3)C2 as the compound, how does the Activity read?
A: Its Activity is 49%.

Q: For CC(N1Cc2ccccc2C1=O)C12CC3CC(CC(C3)C1)C2 (stereo not drawn), which Activity is on record?
A: The Activity was 52%.

Q: Which Activity does the source give for O=C1c2cccc([N+](=O)[O-])c2CN1CC12CC3CC(CC(C3)C1)C2 here?
A: Its Activity is 55%.

Q: Which Activity does the source give for O=C1c2ccccc2CN1C1C2CC3CC(C2)CC1C3 (stereo not drawn) here?
A: Its Activity is 62%.

Q: With Nc1cccc2c1CN(C1C3CC4CC(C3)CC1C4)C2=O (stereo not drawn) as the compound, how does the Activity read?
A: The Activity was 72%.

Q: Which Activity does the source give for CC(N1Cc2c(cccc2[N+](=O)[O-])C1=O)C12CC3CC(CC(C3)C1)C2 (stereo not drawn) here?
A: The Activity was 35%.

Q: Which Activity does the source give for O=C1c2cccc([N+](=O)[O-])c2CN1C12CC3CC(CC(O)(C3)C1)C2 here?
A: Its Activity is 94%.

Q: With O=C1c2cccc([N+](=O)[O-])c2CN1C12CC3CC(CC(C3)C1)C2 as the compound, how does the Activity read?
A: Its Activity is 40%.

Q: Which Activity does the source give for O=C1c2ccccc2CN1C12CC3CC(CC(O)(C3)C1)C2 here?
A: Its Activity is 101%.

Q: For CC(N1Cc2ccccc2C1=S)C12CC3CC(CC(C3)C1)C2 (stereo not drawn), which Activity is on record?
A: Its Activity is 52%.

Q: Which Activity does the source give for O=C1c2cccc([N+](=O)[O-])c2CN1C1C2CC3CC(C2)CC1C3 (stereo not drawn) here?
A: The Activity was 9.2%.

Q: With O=C1c2ccccc2CN1CC12CC3CC(CC(C3)C1)C2 as the compound, how does the Activity read?
A: The Activity was 50%.

Q: With CC(N1Cc2c(cccc2[N+](=O)[O-])C1=S)C12CC3CC(CC(C3)C1)C2 (stereo not drawn) as the compound, how does the Activity read?
A: Its Activity is 11.5%.

System: RAW264.7
Experiment: Antiinflammatory activity in mouse RAW264.7 cells assessed as reduction in LPS-induced TNFalpha production by measuring TNFalpha levels at 30 uM pretreated for 1 hr followed by LPS-challenge measured after 20 to 24 hrs by ELISA relative to control
Type: functional
Set-up: scale not given: the % may be the effect or the level left
Conditions: not given
Summary of the method: as §1

Q: For O=C1c2cccc([N+](=O)[O-])c2CN1C12CC3CC(CC1C3)C2, which Activity is on record?
A: The Activity was 90%.

Q: For CC(N1Cc2ccccc2C1=O)C12CC3CC(CC(C3)C1)C2 (stereo not drawn), which Activity is on record?
A: Its Activity is 55%.

Q: With O=C1c2cccc([N+](=O)[O-])c2CN1CC12CC3CC(CC(C3)C1)C2 as the compound, how does the Activity read?
A: The Activity was 77%.

Q: Which Activity does the source give for O=C1c2ccccc2CN1C1C2CC3CC(C2)CC1C3 (stereo not drawn) here?
A: The Activity was 58%.

Q: With Nc1cccc2c1CN(C1C3CC4CC(C3)CC1C4)C2=O (stereo not drawn) as the compound, how does the Activity read?
A: The Activity was 101%.

Q: For CC(N1Cc2c(cccc2[N+](=O)[O-])C1=O)C12CC3CC(CC(C3)C1)C2 (stereo not drawn), which Activity is on record?
A: Its Activity is 72%.

Q: With S=C1c2ccccc2CN1C12CC3CC(CC1C3)C2 as the compound, how does the Activity read?
A: The Activity was 85%.

Q: With O=C1c2ccccc2CN1C12CC3CC(CC1C3)C2 as the compound, how does the Activity read?
A: Its Activity is 52%.

Q: Which Activity does the source give for O=C1c2cccc([N+](=O)[O-])c2CN1C12CC3CC(CC(O)(C3)C1)C2 here?
A: Its Activity is 91%.

Q: With O=C1c2cccc([N+](=O)[O-])c2CN1C12CC3CC(CC(C3)C1)C2 as the compound, how does the Activity read?
A: The Activity was 86%.

Q: Which Activity does the source give for O=C1c2ccccc2CN1C12CC3CC(CC(O)(C3)C1)C2 here?
A: The Activity was 80%.

Q: Which Activity does the source give for CC(N1Cc2ccccc2C1=S)C12CC3CC(CC(C3)C1)C2 (stereo not drawn) here?
A: Its Activity is 90%.

Q: With O=C1c2cccc([N+](=O)[O-])c2CN1C1C2CC3CC(C2)CC1C3 (stereo not drawn) as the compound, how does the Activity read?
A: The Activity was 65%.

Q: For O=C1c2ccccc2CN1CC12CC3CC(CC(C3)C1)C2, which Activity is on record?
A: Its Activity is 59%.

Q: For CC(N1Cc2c(cccc2[N+](=O)[O-])C1=S)C12CC3CC(CC(C3)C1)C2 (stereo not drawn), which Activity is on record?
A: Its Activity is 96%.

System: not listed separately
Experiment: Cytotoxicity against LPS-induced mouse RAW264.7 cells assessed as cell viability at 30 uM pretreated for 1 hr followed by LPS-challenge measured after 20 to 24 hrs by CellTiter 96 aqueous non-radioactive cell proliferation assay
Type: cell-based
Conditions: LPS-induced RAW264.7 cells, read-out: Activity
Summary of the method: as §1

Q: Which viability at 30 µM does the source give for O=C1c2cccc([N+](=O)[O-])c2CN1C12CC3CC(CC1C3)C2 here?
A: The viability at 30 µM was 92%.

Q: Which viability at 30 µM does the source give for CC(N1Cc2ccccc2C1=O)C12CC3CC(CC(C3)C1)C2 (stereo not drawn) here?
A: The viability at 30 µM was 82%.

Q: Which viability at 30 µM does the source give for O=C1c2cccc([N+](=O)[O-])c2CN1CC12CC3CC(CC(C3)C1)C2 here?
A: Its viability at 30 µM is 92%.

Q: Which viability at 30 µM does the source give for O=C1c2ccccc2CN1C1C2CC3CC(C2)CC1C3 (stereo not drawn) here?
A: The viability at 30 µM was 75%.

Q: With Nc1cccc2c1CN(C1C3CC4CC(C3)CC1C4)C2=O (stereo not drawn) as the compound, how does the viability at 30 µM read?
A: Its viability at 30 µM is 99%.

Q: For CC(N1Cc2c(cccc2[N+](=O)[O-])C1=O)C12CC3CC(CC(C3)C1)C2 (stereo not drawn), which viability at 30 µM is on record?
A: Its viability at 30 µM is 81%.

Q: With S=C1c2ccccc2CN1C12CC3CC(CC1C3)C2 as the compound, how does the viability at 30 µM read?
A: Its viability at 30 µM is 94%.

Q: With O=C1c2ccccc2CN1C12CC3CC(CC1C3)C2 as the compound, how does the viability at 30 µM read?
A: The viability at 30 µM was 74%.

Q: With O=C1c2cccc([N+](=O)[O-])c2CN1C12CC3CC(CC(O)(C3)C1)C2 as the compound, how does the viability at 30 µM read?
A: Its viability at 30 µM is 107%.

Q: For O=C1c2cccc([N+](=O)[O-])c2CN1C12CC3CC(CC(C3)C1)C2, which viability at 30 µM is on record?
A: Its viability at 30 µM is 114%.

Q: Which viability at 30 µM does the source give for O=C1c2ccccc2CN1C12CC3CC(CC(O)(C3)C1)C2 here?
A: The viability at 30 µM was 98%.

Q: For CC(N1Cc2ccccc2C1=S)C12CC3CC(CC(C3)C1)C2 (stereo not drawn), which viability at 30 µM is on record?
A: Its viability at 30 µM is 84%.

Q: For O=C1c2cccc([N+](=O)[O-])c2CN1C1C2CC3CC(C2)CC1C3 (stereo not drawn), which viability at 30 µM is on record?
A: Its viability at 30 µM is 82%.

Q: For O=C1c2ccccc2CN1CC12CC3CC(CC(C3)C1)C2, which viability at 30 µM is on record?
A: Its viability at 30 µM is 81%.

Q: For CC(N1Cc2c(cccc2[N+](=O)[O-])C1=S)C12CC3CC(CC(C3)C1)C2 (stereo not drawn), which viability at 30 µM is on record?
A: The viability at 30 µM was 83%.

System: not listed separately
Experiment: Solubility of the compound in DMEM media at 30 uM
Type: physicochemical
Conditions: not given

Q: For S=C1c2ccccc2CN1C12CC3CC(CC1C3)C2, which solubility is on record?
A: Its solubility is “Insoluble”.

Q: With O=C1c2cccc([N+](=O)[O-])c2CN1C12CC3CC(CC(C3)C1)C2 as the compound, how does the solubility read?
A: The solubility was “Insoluble”.

Q: Which solubility does the source give for CC(N1Cc2ccccc2C1=S)C12CC3CC(CC(C3)C1)C2 (stereo not drawn) here?
A: Its solubility is “Insoluble”.

Species: Danio rerio
Experiment: Antiangiogenic activity in 24 hrs post fertilized zebra fish embryo harboring fli1:EGFP assessed as intersegmental vessel length at 10 ug/ml after 24 hrs by fluorescence microscopic analysis
Type: functional
Conditions: not given
Summary of the method: (§2)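 fli1:EGFP transgenic zebrafish embryos, identified by fluorescence, manually dechorionated at 24 h post fertilization and placed in plates with compound diluted in tank water, vehicle controls alongside. After 24 h exposure, embryos anaesthetized with 0.1% tricaine and intersegmental vessels scored for length (µm) and number. Values given as mean ± S.E.M.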

Q: Which Activity does the source give for O=C1c2cccc([N+](=O)[O-])c2CN1C12CC3CC(CC1C3)C2 here?
A: Its Activity is 42.8 um.

Q: With Nc1cccc2c1CN(C1C3CC4CC(C3)CC1C4)C2=O (stereo not drawn) as the compound, how does the Activity read?
A: The Activity was 42.1 um.

Q: Which Activity does the source give for O=C1c2ccccc2CN1C12CC3CC(CC(O)(C3)C1)C2 here?
A: Its Activity is 105.1 um.

Q: Which Activity does the source give for O=C1c2ccccc2CN1CC12CC3CC(CC(C3)C1)C2 here?
A: Its Activity is 83.1 um.

Q: For CC(N1Cc2c(cccc2[N+](=O)[O-])C1=S)C12CC3CC(CC(C3)C1)C2 (stereo not drawn), which Activity is on record?
A: Its Activity is 86.4 um.

Species: Danio rerio
Experiment: Antiangiogenic activity in 24 hrs post fertilized zebra fish embryo harboring fli1:EGFP assessed as intersegmental vessel length at 5 ug/ml after 24 hrs by fluorescence microscopic analysis
Type: functional
Conditions: not given
Summary of the method: as §2

Q: Which Activity does the source give for O=C1c2cccc([N+](=O)[O-])c2CN1C1C2CC3CC(C2)CC1C3 (stereo not drawn) here?
A: The Activity was 48.2 um.

Species: Danio rerio
Experiment: Antiangiogenic activity in 24 hrs post fertilized zebra fish embryo harboring fli1:EGFP assessed as number of intersegmental vessel at 10 ug/ml after 24 hrs by fluorescence microscopic analysis
Type: functional
Conditions: not given
Summary of the method: as §2

Q: Which Activity does the source give for O=C1c2cccc([N+](=O)[O-])c2CN1C12CC3CC(CC1C3)C2 here?
A: The Activity was 8.6.

Q: With Nc1cccc2c1CN(C1C3CC4CC(C3)CC1C4)C2=O (stereo not drawn) as the compound, how does the Activity read?
A: Its Activity is 14.

Q: Which Activity does the source give for O=C1c2ccccc2CN1C12CC3CC(CC(O)(C3)C1)C2 here?
A: Its Activity is 19.5.

Q: With O=C1c2ccccc2CN1CC12CC3CC(CC(C3)C1)C2 as the compound, how does the Activity read?
A: Its Activity is 18.2.

Q: Which Activity does the source give for CC(N1Cc2c(cccc2[N+](=O)[O-])C1=S)C12CC3CC(CC(C3)C1)C2 (stereo not drawn) here?
A: The Activity was 22.

Species: Danio rerio
Experiment: Antiangiogenic activity in 24 hrs post fertilized zebra fish embryo harboring fli1:EGFP assessed as number of intersegmental vessel at 5 ug/ml after 24 hrs by fluorescence microscopic analysis
Type: functional
Conditions: not given
Summary of the method: as §2

Q: With O=C1c2cccc([N+](=O)[O-])c2CN1C1C2CC3CC(C2)CC1C3 (stereo not drawn) as the compound, how does the Activity read?
A: The Activity was 14.6.

Species: Danio rerio
Experiment: Toxicity in 24 hrs post fertilized zebra fish embryo harboring fli1:EGFP at >5 ug/ml
Type: organism-based
Conditions: zebrafish, in vivo

Q: For O=C1c2cccc([N+](=O)[O-])c2CN1C1C2CC3CC(C2)CC1C3 (stereo not drawn), which Activity is on record?
A: The Activity was “Toxic”.

Species: Danio rerio
Experiment: Antiangiogenic activity in 24 hrs post fertilized zebra fish embryo harboring fli1:EGFP assessed as intersegmental vessel length after 24 hrs by fluorescence microscopic analysis
Type: functional, organism-based
Conditions: not given
Summary of the method: as §2

Q: With O=C1c2cccc([N+](=O)[O-])c2CN1C12CC3CC(CC1C3)C2 as the compound, how does the Activity read?
A: The Activity was “Dose-dependent effect”.

Q: Which Activity does the source give for Nc1cccc2c1CN(C1C3CC4CC(C3)CC1C4)C2=O (stereo not drawn) here?
A: The Activity was “Dose-dependent effect”.

Species: Danio rerio
Experiment: Toxicity in 24 hrs post fertilized zebra fish embryo harboring fli1:EGFP at >50 ug/ml
Type: organism-based
Conditions: zebrafish, in vivo

Q: Which Activity does the source give for O=C1c2cccc([N+](=O)[O-])c2CN1C12CC3CC(CC1C3)C2 here?
A: The Activity was “Toxic”.

Q: With Nc1cccc2c1CN(C1C3CC4CC(C3)CC1C4)C2=O (stereo not drawn) as the compound, how does the Activity read?
A: Its Activity is “Toxic”.

Reference: ChEMBL document CHEMBL4219084, “Design, synthesis and biological assessment of N-adamantyl, substituted adamantyl and noradamantyl phthalimidines for nitrite, TNF-α and angiogenesis inhibitory activities” (Bioorg Med Chem, 2018)
